Source: PubChem BioAssay
A selection: hits, their analogues and other compounds. The true share with any hit is near 3.4%.
E-selectin induc – E-selectin induction in HUVECs, primary screen, imaging, HUVEC, immunofluorescence imaging, single point; AID 686992, 2013; normalized: neutral wells 0, TNF-alpha wells 100; activation, % at 7.58 µM; P16581; 0.37% of 260,000 active;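 active = mean E-selectin-positive cell signal at least 10% of the positive control, reached in at least 60% of replicates, without over 20% cell loss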
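Assay system: HUVEC primary endothelial cells. Input: 3,000 HUVEC seeded per well. Doses: one compound dose added by pin transfer. Read-out basis: % PE-positive cells. Benchmarks: TNF-alpha high, DMSO low. Detection: immunofluorescence imaging. Buffer or medium: EGM-2, gelatin.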
ERAP1 inh – human ERAP1 aminopeptidase inhibitors, primary screen, biochemical, single point, plate reader. Endoplasmic reticulum aminopeptidase 1 (Homo sapiens), Q9NZ08. recombinant ERAP1, Leu-AMC fluorescence, 60 min. inhibition, % at 10.7 µM. 0.15% of 340,000 active. AID 652197, 2013;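 active = mean replicate inhibition of at least 30%, or all replicates individually reaching that 30% level; inactive = mean below 30% and not every replicate reaching it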
S100A4 MyoIIA – inhibitors of S100A4-myosin IIA peptide binding, primary screen, biochemical, fluorescence polarization, TAMRA-MyoIIA peptide; Protein S100-A4 (Homo sapiens), P26447; inhibition, % at 10.7 µM; 0.14% of 360,000 active;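 active = mean inhibition of at least 70% across replicates, with every replicate also reaching that level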
Target sequence (P26447 whole entry, looked up): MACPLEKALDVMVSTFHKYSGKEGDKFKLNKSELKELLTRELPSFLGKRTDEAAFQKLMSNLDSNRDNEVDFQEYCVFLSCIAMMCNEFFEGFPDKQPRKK
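Material: human S100A4 monomer with TAMRA-labelled myosin IIA peptide; buffer or medium: HEPES pH 7.2 with CaCl2, KCl, NaCl, DTT, Triton; compound dosing: one concentration per compound; schedule: 5 min incubation before reading; benchmarks: neutral control DMSO, positive control TFP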
rRNA inh HTS – reduced GFP signal of wild-type E. coli, primary screen, bacterial rRNA inhibitor project, GFP/RFP fluorescence, OD600, single point. E. coli WT GFP vs humanized-ribosome RFP mutants, 24 h; stronger effect = lower value; DMSO median 0, no signal -100. 1.6% of 350,000 active. GFP signal change (wild-type ribosome), % (no concentration beside the values). AID 720706, 2013;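 active = significant combined selectivity score with lowered wild-type GFP, culture density cut under 30%, mutant RFP and density less affected; inactive = any of these conditions unmet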
MLL AF4-AF9 inh – inhibitors of AF4 peptide binding to AF9, primary screen, biochemical, AlphaScreen, biotin-AF4 peptide, FLAG-AF9, single point; Protein AF-9 (Homo sapiens), P42568; AID 651704, 2012; 0.47% of 350,000 active; inhibition, % at 10 µM;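 active = every replicate reaching a set inhibition limit, whatever the replicate mean, cut at about 25% in these data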
Target sequence (P42568 whole entry, looked up): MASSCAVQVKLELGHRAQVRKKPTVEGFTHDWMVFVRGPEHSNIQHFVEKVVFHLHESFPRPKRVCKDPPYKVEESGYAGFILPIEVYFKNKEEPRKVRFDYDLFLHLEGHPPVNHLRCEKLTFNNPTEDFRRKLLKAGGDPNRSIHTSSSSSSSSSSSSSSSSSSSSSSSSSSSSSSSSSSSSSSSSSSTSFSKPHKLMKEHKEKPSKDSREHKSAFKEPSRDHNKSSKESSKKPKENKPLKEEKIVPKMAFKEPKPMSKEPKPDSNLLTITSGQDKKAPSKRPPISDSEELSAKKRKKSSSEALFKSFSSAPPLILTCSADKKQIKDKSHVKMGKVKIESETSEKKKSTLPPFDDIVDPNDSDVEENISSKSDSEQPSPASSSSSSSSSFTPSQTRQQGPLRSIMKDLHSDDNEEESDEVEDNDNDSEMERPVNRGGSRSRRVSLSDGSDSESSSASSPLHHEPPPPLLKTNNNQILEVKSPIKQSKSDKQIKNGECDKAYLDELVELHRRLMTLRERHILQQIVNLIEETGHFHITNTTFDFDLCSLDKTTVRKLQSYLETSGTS
SIRT5 inh – SIRT5 desuccinylase inhibitors, primary screen, biochemical, fluorescence imaging, single point, set 5; NAD-dependent protein deacylase sirtuin-5, mitochondrial (Homo sapiens), Q9NXA8; Purified SirT5, succinyl-peptide AMC, trypsin-coupled fluorescence; inhibition, % at 15 µM; 1.1% of 330,000 active; in the data active = inhibition above about 15%
Hits are given with their value.

`CCOC(=O)c1c(CS(=O)(=O)c2ccccc2)n(C)c2cc(Br)c(O)cc12` gave ERAP1 inh inactive, S100A4 MyoIIA inactive, rRNA inh HTS -18.8, MLL AF4-AF9 inh inactive and SIRT5 inh 18.0.
`C[C@@H]1CN([C@@H](C)CO)C(=O)c2ccccc2-c2ccccc2CO[C@@H]1CN(C)Cc1ccccc1C(F)(F)F` gave E-selectin induc inactive, ERAP1 inh inactive, S100A4 MyoIIA inactive, rRNA inh HTS inactive, MLL AF4-AF9 inh inactive and SIRT5 inh inactive.
Screening Cc1cccc(CN(C)C[C@H]2OCc3cnnn3CCCC(=O)N([C@@H](C)CO)C[C@H]2C)c1 returned E-selectin induc inactive and rRNA inh HTS inactive.
CC1CCN(C(C(=O)Nc2ccc3c(c2)OCO3)c2ccccc2)CC1 (centres undefined) was read as E-selectin induc inactive, ERAP1 inh inactive, S100A4 MyoIIA inactive, rRNA inh HTS inactive, MLL AF4-AF9 inh 52 and SIRT5 inh inactive.
Screening COc1ccc(NC(=O)N(C)C[C@H]2Oc3c(NC(=O)C4CC4)cccc3C(=O)N([C@H](C)CO)C[C@H]2C)cc1 returned E-selectin induc inactive, ERAP1 inh inactive, S100A4 MyoIIA inactive, rRNA inh HTS inactive, MLL AF4-AF9 inh inactive and SIRT5 inh inactive.
Cc1ccc(-c2cnc3c(c2)C(=O)N([C@@H](C)CO)C[C@@H](C)[C@H](CN(C)C(=O)c2cccc(F)c2)O3)cc1 was read as E-selectin induc inactive, rRNA inh HTS inactive, MLL AF4-AF9 inh inactive and SIRT5 inh inactive.
`COc1ccc(S(=O)(=O)N(C)C[C@@H]2Oc3cc(C#CC4CCCC4)ccc3S(=O)(=O)N([C@@H](C)CO)C[C@H]2C)cc1` gave E-selectin induc inactive, ERAP1 inh inactive, S100A4 MyoIIA inactive, rRNA inh HTS inactive, MLL AF4-AF9 inh inactive and SIRT5 inh 16.
`Brc1ccc(CNc2ccc3ncccc3c2)cc1` gave E-selectin induc inactive, ERAP1 inh inactive, S100A4 MyoIIA inactive, rRNA inh HTS -29, MLL AF4-AF9 inh inactive and SIRT5 inh inactive.
CCC1CN(C(=O)NCc2ccccc2)c2ccccc2O1 (centres undefined) was read as E-selectin induc inactive, ERAP1 inh inactive, S100A4 MyoIIA inactive, rRNA inh HTS -22, MLL AF4-AF9 inh inactive and SIRT5 inh inactive.
`CNC[C@@H]1Oc2ccc(NC(C)=O)cc2C(=O)N(C)C[C@@H]1C` gave rRNA inh HTS inactive.
`COc1cccc(S(=O)(=O)N(C)C[C@@H]2Oc3cc(C4=CCCCC4)ccc3S(=O)(=O)N([C@@H](C)CO)C[C@H]2C)c1` gave E-selectin induc inactive, ERAP1 inh inactive, S100A4 MyoIIA inactive, rRNA inh HTS inactive, MLL AF4-AF9 inh inactive and SIRT5 inh 22.
Screening Cc1ccc(NC(=O)C(C)OC(=O)/C=C/c2ccccc2)cc1 (centres undefined) returned ERAP1 inh inactive, S100A4 MyoIIA inactive, rRNA inh HTS inactive, MLL AF4-AF9 inh inactive and SIRT5 inh inactive.
`CCC(=O)N1CCC2(CC1)CN(C(=O)Nc1ccccc1F)[C@H](CO)c1[nH]c3cc(OC)ccc3c12` gave rRNA inh HTS inactive.
Screening O=C(C1CCOCC1)N1C[C@@H]2[C@H](c3ccccc31)[C@H](CO)N2Cc1ccccc1F returned E-selectin induc inactive, ERAP1 inh inactive, S100A4 MyoIIA inactive, rRNA inh HTS inactive, MLL AF4-AF9 inh inactive and SIRT5 inh 15.
For CCOc1ccccc1NC(=O)c1ccc(OCC)c([N+](=O)[O-])c1 the results were ERAP1 inh inactive, S100A4 MyoIIA inactive, rRNA inh HTS inactive, MLL AF4-AF9 inh inactive and SIRT5 inh inactive.
O=C(NNc1ccccc1[N+](=O)[O-])Nc1ccc(Cl)c(Cl)c1 was read as E-selectin induc inactive, ERAP1 inh inactive, S100A4 MyoIIA inactive, rRNA inh HTS inactive, MLL AF4-AF9 inh inactive and SIRT5 inh 16.
`CCCC(=O)N1CC2(CN(C(=O)C3CCC3)C2)c2c(n(C)c3cc(OC)ccc23)[C@H]1CO` gave E-selectin induc inactive, ERAP1 inh inactive, S100A4 MyoIIA inactive, rRNA inh HTS inactive, MLL AF4-AF9 inh inactive and SIRT5 inh inactive.
Screening C[C@H](CO)N1C[C@H](C)[C@H](CN(C)Cc2ccc(Cl)c(Cl)c2)Oc2c(NS(=O)(=O)c3cn(C)cn3)cccc2C1=O returned E-selectin induc 38, ERAP1 inh inactive, S100A4 MyoIIA inactive, rRNA inh HTS inactive, MLL AF4-AF9 inh inactive and SIRT5 inh inactive.
NC(=O)c1ccc(NC(=O)COC(=O)C2CC3C=CC2C3)cc1 (centres undefined) was read as E-selectin induc inactive, ERAP1 inh inactive, S100A4 MyoIIA inactive, rRNA inh HTS inactive, MLL AF4-AF9 inh inactive and SIRT5 inh inactive.
For COc1ccc(-c2cc(C)no2)cc1S(=O)(=O)NCCc1ccco1 the results were E-selectin induc inactive, ERAP1 inh inactive, S100A4 MyoIIA inactive, rRNA inh HTS inactive, MLL AF4-AF9 inh 25.8 and SIRT5 inh inactive.
`C[C@@H]1CCCCO[C@H](CN(C)S(=O)(=O)c2cccs2)[C@H](C)CN([C@H](C)CO)C(=O)c2cc(NC(=O)Nc3ccc(F)cc3)ccc2O1` gave E-selectin induc inactive, ERAP1 inh inactive, S100A4 MyoIIA inactive, rRNA inh HTS inactive, MLL AF4-AF9 inh inactive and SIRT5 inh inactive.
CCCNC(=O)N(C)C[C@@H]1Oc2ncc(C3=CCCC3)cc2C(=O)N([C@H](C)CO)C[C@H]1C was read as E-selectin induc 58, ERAP1 inh inactive, S100A4 MyoIIA inactive, rRNA inh HTS inactive, MLL AF4-AF9 inh inactive and SIRT5 inh inactive.
COc1ccc(C(=O)Nc2sc3c(c2C#N)CCN(C(C)=O)C3)cc1 was read as ERAP1 inh inactive, S100A4 MyoIIA inactive, rRNA inh HTS inactive, MLL AF4-AF9 inh inactive and SIRT5 inh inactive.
`COc1ccc(S(=O)(=O)N(C)C[C@@H]2OCCCC[C@@H](C)Oc3ccc(NC(=O)C4CCCCC4)cc3C(=O)N([C@@H](C)CO)C[C@H]2C)cc1` gave E-selectin induc inactive, ERAP1 inh inactive, S100A4 MyoIIA inactive, rRNA inh HTS inactive, MLL AF4-AF9 inh inactive and SIRT5 inh inactive.
COc1ccc(N2CCN(C(=O)c3nc4nc(C)cc(C)n4n3)CC2)cc1 was read as E-selectin induc inactive, ERAP1 inh inactive, S100A4 MyoIIA inactive, rRNA inh HTS inactive, MLL AF4-AF9 inh inactive and SIRT5 inh inactive.
CCOC(=O)N1CCN(C(c2ccnc3ccccc23)c2nnnn2-c2ccc3c(c2)OCCO3)CC1 (centres undefined) was read as E-selectin induc inactive, ERAP1 inh inactive, S100A4 MyoIIA inactive, rRNA inh HTS inactive, MLL AF4-AF9 inh inactive and SIRT5 inh inactive.
